Measurements taken from PMC7047882 (Archives of biochemistry and biophysics, 2019).
Like-named read-outs stand apart in the source and are kept apart here.

What was measured:
bovine brain tubulin [1] = target: T1, bovine brain tubulin (Bos taurus, UniProt P81947+Q6B856); test: Turbidity development; format: biochemical
Procedure, shortened: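 Electrophoretically homogeneous bovine brain tubulin, without the gel-filtration step used for the binding studies. Reactions were run in glass vessels in 0.1 M Mes, brought to pH 6.5 or 6.9 with NaOH, with MgCl2 (for example 2 mM, 22 °C). Test compounds were added from dimethyl sulfoxide stocks, with the same dimethyl sulfoxide concentration in controls. The read-out was turbidity development.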

bovine brain tubulin [2] = target: T1, bovine brain tubulin; test: Recovery of compound-induced aberrant tubulin polymer by centrifugation; format: biochemical; settings: for tubulin recovery by centrifugation (in words): pH 6.9, 2 mM MgCl2, 22 °C
Procedure, shortened: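 Electrophoretically homogeneous bovine brain tubulin, without gel filtration, was used. Reaction mixtures contained 0.1 M Mes (pH 6.9 or 6.5, adjusted with NaOH) with 2 mM MgCl₂ at 22 °C. The test compound was added from dimethyl sulfoxide stocks, and controls received equal dimethyl sulfoxide. Reactions were run in glass vessels, and aberrant polymer was harvested by centrifugation and read as tubulin in pellets.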

tubulin [3] = settings: cited from earlier work
tubulin [4] = settings: cited from earlier work; remark: listed apart in the source
tubulin [5] = settings: cited from earlier work; remark: listed apart in the source
bovine brain tubulin [6] = target: T1, bovine brain tubulin; test: biochemical; format: binding; settings: for inhibition at 30 µM: pH 6.9, read-out: Effect on DZA binding (% inhibition ± SE)
cultured cancer cells = settings: cited from earlier work

T1 sequence (Q6B856 whole entry): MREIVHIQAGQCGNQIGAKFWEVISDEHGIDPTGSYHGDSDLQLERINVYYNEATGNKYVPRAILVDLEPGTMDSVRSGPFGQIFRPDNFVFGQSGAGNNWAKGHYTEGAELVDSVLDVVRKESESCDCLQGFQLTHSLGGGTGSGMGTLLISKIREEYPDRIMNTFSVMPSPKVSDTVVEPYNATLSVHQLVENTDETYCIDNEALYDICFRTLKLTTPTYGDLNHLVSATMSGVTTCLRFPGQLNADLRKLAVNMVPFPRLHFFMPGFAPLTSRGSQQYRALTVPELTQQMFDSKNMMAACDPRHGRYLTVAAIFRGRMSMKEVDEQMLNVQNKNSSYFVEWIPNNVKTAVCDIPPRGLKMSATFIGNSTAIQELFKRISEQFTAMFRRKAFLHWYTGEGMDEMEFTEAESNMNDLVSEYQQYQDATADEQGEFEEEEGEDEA
T1 sequence (P81947 whole entry): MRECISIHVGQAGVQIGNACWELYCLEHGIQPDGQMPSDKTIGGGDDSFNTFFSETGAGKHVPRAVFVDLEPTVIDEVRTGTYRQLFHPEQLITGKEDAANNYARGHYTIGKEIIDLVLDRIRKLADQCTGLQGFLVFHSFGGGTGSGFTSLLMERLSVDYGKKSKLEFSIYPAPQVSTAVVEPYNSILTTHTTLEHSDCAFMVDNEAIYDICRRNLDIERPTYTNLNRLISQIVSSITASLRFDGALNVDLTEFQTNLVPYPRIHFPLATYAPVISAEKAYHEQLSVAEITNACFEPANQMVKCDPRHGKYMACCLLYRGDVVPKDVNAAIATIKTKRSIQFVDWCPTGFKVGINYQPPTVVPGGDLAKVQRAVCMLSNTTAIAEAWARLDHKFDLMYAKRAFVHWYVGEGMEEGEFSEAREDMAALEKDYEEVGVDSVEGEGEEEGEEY

In the case of `CC(C)[C@H](O)C(=O)N[C@H]1Cc2ccc3c(c2)[C@]24C5=C(N=C(O5)[C@H](C(C)C)NC1=O)c1nc(Cl)c(o1)-c1c(Cl)[nH]c5cccc(c15)-c1cccc2c1N[C@@H]4O3` [DZA, diazonamide A], the “turbidity development (in words)” value (bovine brain tubulin [1]; 0.1 M Mes (pH 6.5), 2 mM MgCl2, 22 °C) is reported as “differed little from that with D10”, the “tubulin recovery by centrifugation (in words)” value (from here on “tubulin recovery”) (bovine brain tubulin [2]; 10 and 20 μM compound) is reported as “large amounts” and the “tubulin recovered in pellets (in words)” value (bovine brain tubulin [2]; pH 6.5, 2 mM MgCl2, 22 °C) is reported as “almost all the tubulin”. For the same molecule, the “inhibition of binding of [^3H]vinblastine to tubulin (in words)” value (tubulin [3]) was “no inhibition”, the “inhibition of tubulin assembly (in words)” value (tubulin [4]) was “potent inhibitor” and the “inhibition of binding of [^3H]D10 to tubulin (in words)” value (tubulin [5]) was “no inhibition”. The “inhibition of [^3H]DZA binding to tubulin (in words)” value (bovine brain tubulin [6]) was “no inhibition of binding”.
For `COc1ccc(C[C@H]2NC(=O)/C=C/C[C@@H]([C@H](C)[C@H]3O[C@@H]3c3ccccc3)OC(=O)[C@H](CC(C)C)OC(=O)[C@H](C)CNC2=O)cc1Cl` [Cryptophycin 1, cryptophycin 1], the “turbidity development (in words)” value (bovine brain tubulin [1]; most conditions examined) is listed as “little turbidity development”, the “IC50 values for cultured cancer cells (in words)” value (cultured cancer cells) is listed as “picomolar” and the “maximal inhibition of [^3H]DZA binding” value (bovine brain tubulin [6]; preincubated tubulin, near maximal with 3 μM compound) is listed as 50-60%.
`COc1ccc(/C=C\c2cc(OC)c(OC)c(OC)c2)cc1O` [Combretastatin A-4, combretastatin A-4] gave an inhibition at 30 µM (bovine brain tubulin [6]) of 17 ± 3%.
With `CC[C@]1(O)C[C@@H]2CN(CCc3c([nH]c4ccccc34)[C@@](C(=O)OC)(c3cc4c(cc3OC)N(C)[C@H]3[C@@](O)(C(=O)OC)[C@H](OC(C)=O)[C@]5(CC)C=CCN6CC[C@]43[C@@H]65)C2)C1` [Vinblastine, vinblastine] the “tubulin recovery” value (bovine brain tubulin [2]; 20 μM compound) was “even larger amounts”, the “inhibition of [^3H]DZA binding to tubulin (in words)” value (bovine brain tubulin [6]) was “absolutely no inhibitory effect” and the “Effect on DZA binding (% enhancement ± SE; indicated by E before the value)” value (bovine brain tubulin [6]; pH 6.9) was “E 11 ± 5%”.
In the case of `CC[C@H](C)[C@@H]([C@@H](CC(=O)N1CCC[C@H]1[C@H](OC)[C@@H](C)C(=O)N[C@@H](Cc1ccccc1)c1nccs1)OC)N(C)C(=O)[C@@H](NC(=O)[C@H](C(C)C)N(C)C)C(C)C` [D10, dolastatin 10], the “turbidity development (in words)” value (bovine brain tubulin [1]; all conditions examined) is reported as “Extensive turbidity development”, the “tubulin recovery” value (bovine brain tubulin [2]; 10 and 20 μM compound) is reported as “even larger amounts” and the “inhibition of [^3H]DZA binding to tubulin (in words)” value (bovine brain tubulin [6]; without a tubulin preincubation) is reported as “inhibition was negligible”.
`COc1cc2cc(c1Cl)N(C)C(=O)C[C@H](OC(=O)[C@H](C)N(C)C(C)=O)[C@]1(C)O[C@H]1[C@H](C)[C@@H]1C[C@@](O)(NC(=O)O1)[C@H](OC)/C=C/C=C(\C)C2` [Maytansine, maytansine] showed an inhibition at 30 µM (bovine brain tubulin [6]) of 9.2 ± 6%.
With `CN[C@H](C(=O)N[C@H](C(=O)N(C)[C@H](/C=C(\C)C(=O)O)C(C)C)C(C)(C)C)C(C)(C)c1cn(C)c2ccccc12` [Hemiasterlin, hemiasterlin] the “tubulin recovery” value (bovine brain tubulin [2]; 20 μM compound) was “a moderate amount” and the inhibition at 30 µM (bovine brain tubulin [6]) was 43 ± 3%.
